# Measured values taken from ChEMBL document CHEMBL1142164, “Activities of naphthylisoquinoline alkaloids and synthetic analogs against Leishmania major” (Antimicrob Agents Chemother, 2007).
# How the values were obtained:
# [1] = tested on: Leishmania major; assay: Cytotoxicity against cloned virulent Leishmania major promastigotes MHOM/IL/81/FE/BN1 after 48 hrs; format: organism-based
# How it was run: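 L. major promastigotes grown on blood agar at 26°C, 5% CO2, then washed in PBS and suspended at 1 × 10^8 cells/ml in complete Click RPMI 1640 (10% FCS, glutamine, HEPES pH 7.2, antibiotics, 2-mercaptoethanol), no phenol red. Exposed to increasing compound concentrations 24 h at 26°C, then Alamar Blue added. OD read 540/630 nm; 48 h OD versus untreated (100% growth) gave IC50 by linear interpolation. Duplicate wells, ≥2 experiments; DMSO ≤1% final.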
# [2] = species on record: Mus musculus; assay: Cytotoxicity against J774.1 macrophages after 48 hrs; details: J774.1, 48 h
# How it was run: (§1)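 J774.1 cells, BALB/c peritoneal exudate cells (erythrocytes lysed in 10 mM NH4Cl), or BMDC (day-10 nonadherent cells from GM-CSF 200 U/ml cultures) were plated at 2 × 10^6 cells/ml in complete RPMI without phenol red. Cells were exposed to increasing concentrations for 24 h at 37°C in 5% CO2, then Alamar Blue was added. IC50 was taken by linear interpolation from the 48 h OD. Duplicate wells, at least two experiments.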
# [3] = Cytotoxicity index, IC50 for J774.1 macrophages over IC50 for Leishmania major promastigotes; details: mouse; for selectivity ratio: J774.1 macrophages, read-out: Ratio IC50
# How it was run: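 Index is J774.1 IC50 divided by promastigote IC50, with both assays run in parallel. Promastigotes were incubated 24 h at 26°C with rising concentrations, and J774.1 cells 24 h at 37°C. Alamar Blue was then added. OD at 540/630 nm was read, and IC50 was interpolated linearly from the 48 h readings, with drug-free wells set as 100% growth.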
# [4] = species on record: Mus musculus; assay: Cytotoxicity against BALB/c mouse peritoneal macrophages by Alamar blue method; format: functional; how it was run: as §1
# [5] = tested on: NIH3T3; assay: Cytotoxicity against mouse embryo NIH3T3 cells by Alamar blue method; format: cell-based
# How it was run: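 NIH 3T3 fibroblasts were grown on gelatin and suspended at 2 × 10^6 cells/ml in DMEM. They were exposed to rising compound concentrations for 24 h at 37°C in 5% CO2, then Alamar Blue was added. IC50 was derived by linear interpolation of the 48 h OD. Duplicate wells per concentration; at least two experiments.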
# [6] = Cytotoxicity against BALB/c mouse bone-marrow derived dendritic cells by Alamar blue method; format: cell-based; details: Dendritic cell; how it was run: as §1
Compound,IC50 [1],IC50 [2],selectivity ratio [3],IC50 [4],IC50 [5],IC50 [6],Ratio IC50 [3]
COc1cc(CO)c(-c2ccc3c(c2O)[C@@H](C)N[C@H](C)C3)c2cccc(O)c12 [DIONCOPELTINE A],> 100 µM,> 100 µM,,,,,
COc1cc(OC)c2c(C)[n+](-c3ccccc3)c(C)cc2c1.[O-][Cl+3]([O-])([O-])[O-],26.6 µM,39.2 µM,1.47,,,,
COc1cccc2c(-c3ccc4c(c3O)[C@@H](C)N[C@H](C)C4)c(C)cc(OC)c12 [DIONCOPHYLLINE A],47 µM,,,,,,
COc1cc(OC)c2c(C)[n+](-c3cccc4ccccc34)c(C)cc2c1.[O-][Cl+3]([O-])([O-])[O-],2.91 µM,10.2 µM,3.48,15.5 µM,15 µM,27.4 µM,
COc1ccc(-c2ccc3cc(C)nc(C)c3c2O)c2cc(C)cc(OC)c12 [DIONCOPHYLLEINE D],> 100 µM,> 100 µM,,,,,
COc1cc2c(c(OC)c1)C(C)=[N+](c1ccc(OC)c3c(OC)cc(C)cc13)[C@@H](C)C2 [ANCISANCISTROCLADINIUM A],4.9 µM,31.8 µM,6.48,41.7 µM,,36 µM,
COc1cc(C)c(-c2ccc3cc(C)nc(C)c3c2O)c2cccc(O)c12 [ENT-DIONCOPHYLLEINE A],32.3 µM,,,,,,
COc1cc2c(c(OC)c1-c1c(C)cc3cccc(OC)c3c1O)C(C)=N[C@@H](C)C2 [ANCISTROCLADIDINE],> 100 µM,> 100 µM,,,,,
COc1c2c(cc(O)c1-c1c(C)cc3cccc(OC)c3c1O)C[C@H](C)N=C2C [ANCISTROHEYNINE B],33 µM,29.9 µM,< 1,,,,
COc1cc(C)c(-c2ccc(O)c3c2C[C@@H](C)N[C@@H]3C)c2cccc(O)c12 [DIONCOPHYLLINE C],36.5 µM,32.8 µM,< 1,,,,
COc1cc(OC)c(-c2ccc(OC)c3c(OC)cc(C)cc23)c2c1C(C)=N[C@@H](C)C2 [ANCISTROEALAINE A],> 100 µM,> 100 µM,,,,,
COc1cc2c(c(OC)c1)C(C)=[N+](c1ccc3cc(C)cc(OC)c3c1O)[C@@H](C)C2 [ANCISTROCLADINIUM B],1.24 µM,11.2 µM,9.04,16.9 µM,10.6 µM,20.1 µM,
COc1cc(OC)c2c(C)[n+](-c3ccccc3)c(C)cc2c1.[Cl-],47 µM,43.7 µM,,,,,< 1
